Data reported in ChEMBL document CHEMBL3580560, “Isolation, Structural Modification, and HIV Inhibition of Pentacyclic Lupane-Type Triterpenoids from Cassine xylocarpa and Maytenus cuzcoina” (J Nat Prod, 2015).

Tests used:
[1] = Selectivity index, ratio of CC50 for mock-infected human MT2 cells to IC50 for HIV1 NL4.3-Ren infected in human MT2 cells; assay type: functional
[2] = Cytotoxicity against mock-infected human MT2 cells assessed as reduction in cell viability incubated for 48 hrs by cell-titer Glo assay; assay type: cell-based
Procedure, shortened: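 Uninfected MT-2 cells received RPMI medium instead of viral supernatant and were treated in parallel with the same fivefold dilutions (100–0.032 μM). […] Values are the mean of at least three independent experiments.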

[3] = test system: Human immunodeficiency virus 1; assay: Antiviral activity against HIV1 NL4.3-Ren infected in human MT2 cells assessed as inhibition of viral growth measured 48 hrs post infection by luminometry; assay type: functional, organism-based; details: Human immunodeficiency virus 1, NL4.3-Ren, MT2, 48 h
Procedure, shortened: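 MT-2 cells infected with X4-tropic HIV-1 NL4.3-Ren supernatant produced in 293T cells. Fivefold serial dilutions from 100 to 0.032 μM were tested. At 48 h postinfection, cells were lysed and Renilla luciferase RLU were measured. IC50 was fitted from the dose–response curve; values are the mean of at least three independent experiments.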

[4] = test system: Human immunodeficiency virus 1; assay: Antiviral activity against HIV1 NL4.3-Ren infected in human MT2 cells assessed as inhibition of viral growth at 10 uM measured 48 hrs post infection by luminometry; assay type: functional; details: Human immunodeficiency virus 1, NL4.3-Ren, MT2, 48 h

C=C(C)[C@@H]1CC[C@]2(COC(C)=O)CC[C@]3(C)[C@H](CC[C@@H]4[C@@]5(C)CCC(=O)C(C)(C)[C@@H]5CC[C@]43C)[C@@H]12
Ratio CC50/IC50 [1]: 1.5
CC50 at 48 h [2]: 20 µM
IC50 [3]: 13.4 µM
inhibition at 10 µM [4]: > 50%

C=C(C)[C@@H]1CC[C@]2(COC(C)=O)CC[C@]3(C)[C@H](CC[C@@H]4[C@@]5(C)CC[C@H](O)C(C)(C)[C@@H]5CC[C@]43C)[C@@H]12
inhibition at 10 µM [4]: < 50%

C=C(CO)[C@@H]1CC[C@]2(C)CC[C@]3(C)[C@H](CC[C@@H]4[C@@]5(C)CCC(=O)C(C)(C)[C@@H]5[C@H](O)C[C@]43C)[C@@H]12
Ratio CC50/IC50 [1]: 2.1
CC50 at 48 h [2]: 20 µM
IC50 [3]: 9.5 µM
inhibition at 10 µM [4]: > 50%

C=C(C(=O)O)[C@@H]1CC[C@]2(C)CC[C@]3(C)[C@H](CC[C@@H]4[C@@]5(C)CCC(=O)C(C)(C)[C@@H]5CC[C@]43C)[C@@H]12
CC50 at 48 h [2]: > 100 µM
IC50 [3]: 100 µM
inhibition at 10 µM [4]: > 50%

CC(C)(O)[C@@H]1CC[C@]2(C)CC[C@]3(C)[C@H](CC[C@@H]4[C@@]5(C)CCC(=O)C(C)(C)[C@@H]5[C@H](O)C[C@]43C)[C@@H]12
Ratio CC50/IC50 [1]: >14.3
CC50 at 48 h [2]: > 100 µM
IC50 [3]: 7 µM
inhibition at 10 µM [4]: > 50%

C=C(C)[C@@H]1CC[C@]2(C)CC[C@]3(C)[C@H](C[C@@H](O)[C@@H]4[C@@]5(C)C=CC(=O)C(C)(C)[C@@H]5CC[C@]43C)[C@@H]12
Ratio CC50/IC50 [1]: 6.9
CC50 at 48 h [2]: 60.4 µM
IC50 [3]: 8.7 µM
inhibition at 10 µM [4]: > 50%

C=C(C)[C@@H]1CC[C@]2(C)CC[C@]3(C)[C@H](CC[C@@H]4[C@@]5(CO)CC[C@H](O)C(C)(C)[C@@H]5CC[C@]43C)[C@@H]12
Ratio CC50/IC50 [1]: 2.9
CC50 at 48 h [2]: 20 µM
IC50 [3]: 6.9 µM
inhibition at 10 µM [4]: > 50%

C=C(COC(C)=O)[C@@H]1CC[C@]2(C)CC[C@]3(C)[C@H](CC[C@@H]4[C@@]5(C)CCC(=O)C(C)(C)[C@@H]5CC[C@]43C)[C@@H]12
Ratio CC50/IC50 [1]: 2.8
CC50 at 48 h [2]: 36.2 µM
IC50 [3]: 13.1 µM
inhibition at 10 µM [4]: > 50%

CC(C)(O)[C@@H]1CC[C@]2(C)CC[C@]3(C)[C@H](CC[C@@H]4[C@@]5(C)CC[C@H](O)C(C)(C)[C@@H]5[C@H](O)C[C@]43C)[C@@H]12
inhibition at 10 µM [4]: < 50%

C=C(C)[C@@H]1CC[C@]2(CO)CC[C@]3(C)[C@H](CC[C@@H]4[C@@]5(C)[C@H](O)C[C@@H](O)C(C)(C)[C@@H]5CC[C@]43C)[C@@H]12
inhibition at 10 µM [4]: < 50%

C=C(C)[C@@H]1CC[C@]2(CO)CC[C@]3(C)[C@H](C[C@@H](O)[C@@H]4[C@@]5(C)CCC(=O)C(C)(C)[C@@H]5CC[C@]43C)[C@@H]12
inhibition at 10 µM [4]: < 50%

C=C(C)[C@@H]1CC[C@]2(C)CC[C@]3(C)[C@H](C[C@@H](O)[C@@H]4[C@@]5(C)CC[C@@H](O)C(C)(C)[C@@H]5CC[C@]43C)[C@@H]12
inhibition at 10 µM [4]: < 50%

C=C(C)[C@@H]1CC[C@]2(C)CC[C@]3(C)[C@H](CC[C@@H]4[C@@]5(C)[C@H](O)C[C@H](O)C(C)(C)[C@@H]5CC[C@]43C)[C@@H]12
inhibition at 10 µM [4]: < 50%

C=C(C)[C@@H]1CC[C@]2(COC(=O)C(C)(C)C)CC[C@]3(C)[C@H](CC[C@@H]4[C@@]5(C)CC[C@H](O)C(C)(C)[C@@H]5CC[C@]43C)[C@@H]12
inhibition at 10 µM [4]: < 50%

C=C(C)[C@@H]1CC[C@]2(COC(=O)CCCCCCC)CC[C@]3(C)[C@H](CC[C@@H]4[C@@]5(C)CC[C@H](O)C(C)(C)[C@@H]5CC[C@]43C)[C@@H]12
inhibition at 10 µM [4]: < 50%

C=C(C)[C@@H]1CC[C@]2(COC(=O)c3ccccc3)CC[C@]3(C)[C@H](CC[C@@H]4[C@@]5(C)CC[C@H](O)C(C)(C)[C@@H]5CC[C@]43C)[C@@H]12
inhibition at 10 µM [4]: < 50%

C=C(C)[C@@H]1CC[C@]2(COC(=O)c3cccc4ccccc34)CC[C@]3(C)[C@H](CC[C@@H]4[C@@]5(C)CC[C@H](O)C(C)(C)[C@@H]5CC[C@]43C)[C@@H]12
inhibition at 10 µM [4]: < 50%

C=C(C)[C@@H]1CC[C@]2(COC(=O)c3ccc(Br)cc3)CC[C@]3(C)[C@H](CC[C@@H]4[C@@]5(C)CC[C@H](O)C(C)(C)[C@@H]5CC[C@]43C)[C@@H]12
inhibition at 10 µM [4]: < 50%

C=C(C)[C@@H]1CC[C@]2(COS(=O)(=O)c3ccc(C)cc3)CC[C@]3(C)[C@H](CC[C@@H]4[C@@]5(C)CC[C@H](O)C(C)(C)[C@@H]5CC[C@]43C)[C@@H]12
inhibition at 10 µM [4]: < 50%

C=C(C)[C@@H]1CC[C@]2(COC(=O)CCCCCCC)CC[C@]3(C)[C@H](CC[C@@H]4[C@@]5(C)CC[C@H](OC(=O)CCCCCCC)C(C)(C)[C@@H]5CC[C@]43C)[C@@H]12
inhibition at 10 µM [4]: < 50%

C=C(C)[C@@H]1CC[C@]2(COC(=O)c3cccc4ccccc34)CC[C@]3(C)[C@H](CC[C@@H]4[C@@]5(C)CC[C@H](OC(=O)c6cccc7ccccc67)C(C)(C)[C@@H]5CC[C@]43C)[C@@H]12
inhibition at 10 µM [4]: < 50%

C=C(C)[C@@H]1CC[C@]2(CO[Si](C)(C)C(C)(C)C)CC[C@]3(C)[C@H](CC[C@@H]4[C@@]5(C)CC[C@H](O)C(C)(C)[C@@H]5CC[C@]43C)[C@@H]12
inhibition at 10 µM [4]: < 50%

CC(=O)OC[C@]12CC[C@@H](C(C)(O)CO)[C@@H]1[C@H]1CC[C@@H]3[C@@]4(C)CC[C@H](O)C(C)(C)[C@@H]4CC[C@@]3(C)[C@]1(C)CC2 (stereo partly drawn)
inhibition at 10 µM [4]: < 50%

CC(=O)OC[C@]12CC[C@@H]([C@]3(C)CO3)[C@@H]1[C@H]1CC[C@@H]3[C@@]4(C)CC[C@H](O)C(C)(C)[C@@H]4CC[C@@]3(C)[C@]1(C)CC2
inhibition at 10 µM [4]: < 50%

C=C(COC(C)=O)[C@@H]1CC[C@]2(C)CC[C@]3(C)[C@H](CC[C@@H]4[C@@]5(C)CC[C@H](OC(C)=O)C(C)(C)[C@@H]5CC[C@]43C)[C@@H]12
inhibition at 10 µM [4]: < 50%

C=C(C)[C@@H]1CC[C@]2(C)CC[C@]3(C)[C@H](CC[C@@H]4[C@@]5(C)CC(Br)C(=O)C(C)(C)[C@@H]5CC[C@]43C)[C@@H]12 (stereo partly drawn)
inhibition at 10 µM [4]: < 50%

C=C(C)[C@@H]1CC[C@]2(C)CC[C@]3(C)[C@H](C[C@@H](OC(C)=O)[C@@H]4[C@@]5(C)CCC(=O)C(C)(C)[C@@H]5CC[C@]43C)[C@@H]12
inhibition at 10 µM [4]: < 50%

C=C(CCl)[C@@H]1CC[C@]2(C)CC[C@]3(C)[C@H](C[C@@H](OC(C)=O)[C@@H]4[C@@]5(C)CCC(=O)C(C)(C)[C@@H]5CC[C@]43C)[C@@H]12
inhibition at 10 µM [4]: < 50%

C=C(CCl)[C@@H]1CC[C@]2(C)CC[C@]3(C)[C@H](C[C@@H](OC(C)=O)[C@@H]4[C@@]5(C)C=CC(=O)C(C)(C)[C@@H]5CC[C@]43C)[C@@H]12
inhibition at 10 µM [4]: < 50%

CC(C)[C@@H]1CC[C@]2(C)CC[C@]3(C)[C@@H](CC[C@@H]4[C@@]5(C)CC[C@H](OC(=O)/C=C/c6ccc(O)c(O)c6)C(C)(C)[C@@H]5CC[C@]43C)[C@@H]12
inhibition at 10 µM [4]: < 50%

C=C(CO)[C@@H]1CC[C@]2(C)CC[C@]3(C)[C@H](CC[C@@H]4[C@@]5(C)CCC(=O)C(C)(C)[C@@H]5CC[C@]43C)[C@@H]12
inhibition at 10 µM [4]: < 50%

C=C(C)[C@@H]1CC[C@]2(CO)CC[C@]3(C)[C@H](CC[C@@H]4[C@@]5(C)CC[C@H](OC(=O)/C=C/c6ccc(O)c(O)c6)C(C)(C)[C@@H]5CC[C@]43C)[C@@H]12
inhibition at 10 µM [4]: < 50%

C=C(CO)[C@@H]1CC[C@]2(C)CC[C@]3(C)[C@H](CC[C@@H]4[C@@]5(C)CC[C@H](O)C(C)(C)[C@@H]5CC[C@]43C)[C@@H]12
inhibition at 10 µM [4]: < 50%

C=C(C)[C@@H]1CC[C@]2(CO)CC[C@]3(C)[C@H](CC[C@@H]4[C@@]5(C)CC[C@@H](O)C(C)(C)[C@@H]5CC[C@]43C)[C@@H]12 [3-EPI-BETULIN]
Ratio CC50/IC50 [1]: 2.3
CC50 at 48 h [2]: 20 µM
IC50 [3]: 8.8 µM
inhibition at 10 µM [4]: > 50%

C=C(C)[C@@H]1CC[C@]2(COC(C)=O)CC[C@]3(C)[C@H](CC[C@@H]4[C@@]5(C)CC[C@H](OC(C)=O)C(C)(C)[C@@H]5CC[C@]43C)[C@@H]12 [BETULIN DIACETATE]
inhibition at 10 µM [4]: < 50%

C=C(C)[C@@H]1CC[C@]2(CO)CC[C@]3(C)[C@H](CC[C@@H]4[C@@]5(C)CC[C@H](O)C(C)(C)[C@@H]5CC[C@]43C)[C@@H]12 [BETULIN]
inhibition at 10 µM [4]: < 50%

C=C(C)[C@@H]1CC[C@]2(C)CC[C@]3(C)[C@@H](CC[C@@H]4[C@@]5(C)C=CC(=O)C(C)(C)[C@@H]5CC[C@]43C)[C@@H]12 [GLOCHIDONE]
inhibition at 10 µM [4]: < 50%

C=C(C)[C@@H]1CC[C@]2(C)CC[C@]3(C)[C@H](CC[C@@H]4[C@@]5(C)CCC(=O)C(C)(C)[C@@H]5CC[C@]43C)[C@@H]12 [LUPENONE]
inhibition at 10 µM [4]: < 50%

C=C(C)[C@@H]1CC[C@]2(C)CC[C@]3(C)[C@H](CC[C@@H]4[C@@]5(C)CC[C@H](O)C(C)(C)[C@@H]5CC[C@]43C)[C@@H]12 [LUPEOL]
inhibition at 10 µM [4]: < 50%

C=C(C)[C@@H]1CC[C@]2(C)CC[C@]3(C)[C@@H](C[C@@H](O)[C@@H]4[C@@]5(C)CCC(=O)C(C)(C)[C@@H]5CC[C@]43C)[C@@H]12 [RIGIDENOL]
inhibition at 10 µM [4]: < 50%
